Measured values pooled from the literature.
Protocols differ between the studies behind these lines.
Target: Serine/threonine-protein kinase MARK2 (MARK2, Homo sapiens, UniProt Q7KZI7)

O=C(Nc1cccc(Nc2ncc(Br)c(NCCc3cnc[nH]3)n2)c1)N1CCCC1 — remaining activity (enzyme activity; inhibitor; radiometric; 1 µM): 5%
CN(C(=O)c1ccccc1)c1cc(N(C)c2ccc3c(c2)CCc2ccc(C(=O)NCCN4CCOCC4)cc2C3=O)ccc1F — remaining binding (cell-free assay; competition with immobilised ligand; 1 µM): 78%
Cc1nn(CC(F)(F)F)cc1Nc1ncc(Br)c(NCCc2cnc[nH]2)n1 — remaining activity (enzyme activity; inhibitor; radiometric; 1 µM): 55%
CN(C)C1CCN(CC#Cc2nn(C3CCCC3)c3nc(NCc4ccccc4)ncc23)C1 (stereo not drawn) — inhibition (enzyme activity; inhibitor; FRET; 10 µM): 16%
c1ccc(CNc2nc(N3CCOc4ccccc43)nc3c2CCCC3)cc1 — inhibition (target engagement in cells; inhibitor; chemoproteomics; 20 mM): -11.2%
Cc1ccc(Nc2nccc(N(C)c3ccc4c(C)n(C)nc4c3)n2)cc1S(N)(=O)=O — inhibition (enzyme activity; inhibitor; 10 µM): 16%
Cc1ccc(C(=O)NCc2ccsc2)cc1C#Cc1cn(C(C)C)c2ncnc(N)c12 — activity vs control (enzyme activity; inhibitor; 1 µM): 99%
CC(=O)Nc1c(C(C)=O)c(=O)n(C)c2nc(-c3ccc(Cl)cc3Cl)c(-c3ccc(Cl)cc3)cc12 — remaining binding (cell-free assay; competition with immobilised ligand; 1 µM): 100%
O=C(NCCCNc1nc(Nc2cccc(NC(=O)N3CCCC3)c2)ncc1I)c1cccs1 — remaining activity (enzyme activity; inhibitor; radiometric; 1 µM): 3%
CN(C)C(=O)Cn1cc(-c2nc(C3(c4ccc(-c5cnc(N)nc5)cc4)CC3)no2)cn1 — remaining binding (cell-free assay; competition with immobilised ligand; 1 µM): 92%
COc1cc(Nc2cnc(C#N)c(O[C@H](C)CN(C)C)n2)ncc1-c1cnn(C)c1 — remaining activity (enzyme activity; inhibitor; radiometric; 10 µM): 57%
CCCCN(CCCC)C(=O)CN1C[C@@H](c2cc(OC)c3c(c2)OCO3)[C@H](C(=O)O)[C@H]1CC(C)(C)CCC — remaining binding (cell-free assay; competition with immobilised ligand; 1 µM): 100%
CNc1cc(Oc2cc(C(=O)Nc3cc(N4CCN(C)CC4)cc(C(F)(F)F)c3)ccc2C)ncn1 — inhibition (target engagement in cells; inhibitor; chemoproteomics; Huh-7; 1 µM): -25.4%
C[C@@H]1CCN(C(=O)CC#N)C[C@@H]1N(C)c1ncnc2[nH]ccc12 — remaining signal (cell-free assay; inhibitor; 0.5 µM): 91.8%
Cc1nn(CC(F)(F)F)cc1Nc1nccc(NCCc2cnc[nH]2)n1 — remaining activity (enzyme activity; inhibitor; radiometric; 1 µM): 104%
O=C(Nc1cnc(Oc2ccc(F)cc2)nc1)N1CCc2ncccc2[C@@H]1c1ccc(F)cc1 — remaining binding (cell-free assay; competition with immobilised ligand; 1 µM): 90%
Cc1nn(CC(F)(F)F)cc1Nc1nccc(NCc2ccc(S(N)(=O)=O)cc2)n1 — remaining activity (enzyme activity; inhibitor; radiometric; 1 µM): 108%
CNc1cccc2cc(C(=O)Nc3ccc(C(=O)O)cc3)c(=O)[nH]c12 — inhibition (enzyme activity; inhibitor; 10 µM): -5.3%
